In all, about 2,500 compounds went through this assay and about 460 (18%) were called active. The list is a sample of the results. Unmarked numbers belong to inactive results.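 Rule for the calls: active = mean activation above a cutoff of low control average plus 3 SD from the earlier screen (cut at about 12% in these data); inactive = the rest.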
test: IANBD-channel fluorescence artefacts in buffer – biochemical, artefact control for cardiac RTF calcium sensitizer project, confirmation (AID 504382); conditions: IANBD fluorescence interference counterscreen, EC20 Ca2+, at 7.2 µM, stronger effect = higher value, scaled: EC20 calcium 0, EC100 calcium 100
In short: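 Medium: MOPS/KCl/MgCl2/EGTA/NTA/DTT buffer, pH 7.2 | Reagent: EC20 calcium, 0.472 mM | Compound dosing: 7.2 µM single dose | Times: 15 min compound exposure at 25 °C | Signal: Fluorescence, 480/540 nm | Measure: Interference relative to controls | Repeats: Triplicate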

| SMILES | fluorescence artifact activation |
| --- | --- |
| N#CC1(NC(=O)CN2CCN(S(=O)(=O)c3ccccc3F)CC2)CCCC1 | -0.12% |
| Cc1ccccc1-n1nnnc1SCC(C)C | 32.8% (active) |
| COc1c(Cl)ccc(Cl)c1C(=O)NCc1ccco1 | 0.03% |
| Cc1cccc(NC(=O)CN2C(=O)N/C(=C/c3ccc(C)s3)C2=O)c1 | 0.09% |
| O=S(=O)(c1ccc(NC(=S)Nc2ccccc2)cc1)N1CCOCC1 | 0.1% |
| CCOc1ccc(Nc2nc(N)c([N+](=O)[O-])c(NCc3ccccc3)n2)cc1 | 0.09% |
| Cc1cc(-c2ccccc2C(=O)NC2CCCCC2)on1 | 0.27% |
| O=C(Cn1c(=O)oc2cc(S(=O)(=O)N3CCCC3)ccc21)N1CCc2ccccc2C1 | 0.09% |
| COc1cc(N2CCCC2)c(OC)cc1/C=C(/C#N)c1cccc(Br)c1 | -0.03% |
| CN(C)c1ccc(/C=C/C(=O)c2ccc3c(c2)OCO3)cc1 | 2.49% |
| CN(C)/C=C1\C=C2C(=O)c3ccccc3N2C1=O | 21% (active) |
| Cn1ncc(Cl)c1C(=O)Nc1cccc(Cl)c1 | 0.09% |
| Cc1ccccc1Nc1nnc(SCC(=O)c2cc3ccccc3o2)s1 | -0.07% |
| O=C(CSC1CC(=O)N(c2ccc(C(=O)O)cc2)C1=O)Nc1ccc2ccccc2c1 (stereo not drawn) | 0.06% |
| Cn1c2c(c(=O)n(C)c1=O)C(C(F)(F)F)(C(F)(F)F)N=C(CCC1CCCCC1)N2 | 0.01% |
| Cc1occc1C(=O)N=Nc1c(O)n(C)c2ccccc12 | 2.27% |
| CCc1ccc[n+](-c2[nH]c(=O)sc2/C=N/NC([S-])=Nc2ccccc2)c1 | 19.1% (active) |
| CC(=O)[C@H]1[C@H](C#N)C[C@H]2[C@@H]3CC=C4C[C@@H](O)CC[C@]4(C)[C@H]3CC[C@@]21C | 10.9% |
| COc1ccc(NC(=O)CC2C(=O)N(Cc3ccco3)C(=S)N2C(C)C)cc1 (stereo not drawn) | 23.2% (active) |
| COc1ccc(C(=O)Cn2cnc3ccccc3c2=O)cc1OC | 0.22% |
| CCOC(=O)N1CCC(Nc2nc3ccccc3nc2NS(=O)(=O)c2ccc(Cl)cc2)CC1 | -0.02% |
| COc1ccc(Br)cc1S(=O)(=O)Nc1ncccc1C | 24.7% (active) |
| C#CCOCCOCCOCCNc1nc(N2CCN(C(=O)Cn3cc(CCCCN)nn3)CC2)nc(N2CCN(C(=O)Cn3cc(CC(C)O)nn3)CC2)n1 (stereo not drawn) | -0.09% |
| CCc1nc(Nc2ccc(O)cc2)c2oc3ccccc3c2n1 | 20.3% (active) |

| SMILES | fluorescence artifact activation |
| --- | --- |
| O=[N+]([O-])c1ccc(N(c2ccccc2)c2ccccc2)cc1 | 2.48% |
| CN(/N=C/c1ccc(N(C)C)cc1)C1=NS(=O)(=O)c2ccccc21 | 6.25% |
| CSc1ccc(C2NC(=O)c3c(sc4c3CCN(C)C4)N2)cc1 (stereo not drawn) | 4.52% |
| Cc1cc(NC(=O)COC(=O)C(Cc2ccccc2)NC(=O)c2ccco2)no1 (stereo not drawn) | 9.69% |
| O=C(CC1SC(N2CCCCC2)=NC1=O)Nc1ccc(C(=O)NCc2ccccc2)cc1 (stereo not drawn) | 3.4% |
| C=CCNC(=O)c1cccc2c1C(=O)c1ccc(N3CCCC3)cc1S2(=O)=O | 0.04% |
| COc1ccc(OC)c(NC(=S)Nc2ccccc2)c1 | -0.01% |
| Nc1ccc2nc(-c3ccccc3)cnc2c1 | 26.1% (active) |
| N/C(COc1cc(Cl)cc(Cl)c1)=N\O | 21.9% (active) |
| COc1cc(/C=C2\CC/C(=C\c3ccc(OCCO)c(OC)c3)C2=O)ccc1OCCO | 0.12% |
| O=C(CSc1nnc(COc2ccccc2)o1)N1CCN(c2ccccc2)CC1 | 12% (active) |
| CC1(C)CC(=O)C2=C(C1)OC(N)=C(C#N)C21CCN(Cc2ccccc2)CC1 | 0.25% |
| COC(=O)C1=C(C)NC(=O)/C1=C\N(C)C | 5.29% |
| COc1ccc2nc3ccccc3nc2c1NC(=O)c1ccc(Cl)cc1Cl | 0.06% |
| CCOC(=O)CC(=O)CSc1nc(-c2ccc3c(c2)OCO3)cc(C(F)(F)F)c1C#N | 0.09% |
| Cc1cc(C)c(/C=C2\C(=O)Nc3ccccc32)[nH]1 | 4.55% |
| CN1CCc2c(sc(/N=C/c3ccco3)c2C(N)=O)C1 | 0.04% |
| O=c1cc(CN2CCCc3ccccc32)nc2sccn12 | 0.01% |
| CC(C)(C)c1ccc(C(=O)NC(=S)Nc2ccc(N3CCOCC3)cc2)cc1 | 0.09% |
| Cc1oc2c(cc(NS(=O)(=O)c3ccc(C(C)C)cc3)c3ccccc32)c1C(=O)O | -0.05% |
| Nc1c(S(=O)(=O)c2ccccc2)c2nc3ccccc3nc2n1/N=C/c1ccco1 | -0.02% |
| Cc1cccn2c(=O)c(/C=C3\SC(=S)N(CC(C)C)C3=O)c(NCCCOC(C)C)nc12 | 17.1% (active) |
| O=C1/C(=C/c2cccs2)N=C(c2cccs2)N1Nc1ccccc1 | 4.3% |
| O=c1[nH]c2ccccc2nc1/C=C(\O)c1cccs1 | 1.76% |

| SMILES | fluorescence artifact activation |
| --- | --- |
| O=[N+]([O-])c1ccc(N/N=C\c2ccccc2OCc2ccccc2)cc1 | 5.45% |
| CCCCNc1ccc2c3c(cccc13)C(=O)N(CCCC)C2=O | -0.02% |
| C(=N\c1nc2ccccc2n1CCN1CCOCC1)/c1cccs1 | -0.03% |
| CCN1/C(=C\c2ccc3ccccc3[n+]2CC)Sc2cc(C)ccc21 | 20.2% (active) |
| CCC(/C=C1\Oc2ccc(OC)cc2N1C)=C\c1sc2ccccc2[n+]1CCCS(=O)(=O)[O-] | 4.9% |
| O=C(O)CSc1ncnc2scc(-c3ccc(Br)cc3)c12 | 0.71% |
| COc1ccc(OC)c(/C=C2\N=C(c3ccccc3)OC2=O)c1 | 8.78% |
| CN(C)c1ccc(/C=C/C(=O)c2c(O)c3ccccc3oc2=O)cc1 | 1.4% |
| CSc1nnc(-c2ccc(S(=O)(=O)N3CCCC3)cc2)n1C | 0.02% |
| Cc1ccc2oc3c(SCc4nc5ccccc5[nH]4)nc(C)nc3c2c1 | 6.37% |
| Cc1c2c(n3c(nc4ccccc43)c1C#N)N(CCN1CCOCC1)CC2 | 0.13% |
| CCN1C(=O)/C(=C/c2ccc(N3CCCC3)cc2)NC1=S | 0.26% |
| O=C(NCCN1CCOCC1)c1ccccc1N1C(=O)[C@@H]2Cc3c([nH]c4ccccc34)C(c3ccc(F)cc3)N2C1=O (stereo partly drawn) | 0.13% |
| COc1ccc(/C=C/C(=O)NC(=S)Nc2ccc(C(=O)O)cc2)cc1 | 6.95% |
| CCOC(=O)C1C(=O)NC(SCC(N)=O)=C(C#N)C1c1ccccc1OCC (stereo not drawn) | 0.28% |
| CCN1/C(=C/c2ccc3cc(C)cc(C)c3[n+]2CC)Sc2cc(C)ccc21 | 0.44% |
| CCC(=O)Nc1ccc2c(c1)nc(CCN1CCN(C)CC1)n2C | 20.2% (active) |
| O=C(c1ccc(F)cc1)N1CCN=C1c1ccccc1 | 0.24% |
| COc1ccc(/C=C2\Oc3cc(OCC(N)=O)ccc3C2=O)cc1OC | 0.06% |
| CCOc1ccc(S(=O)(=O)n2ccnc2)c2ccccc12 | 2.67% |
| C(=N\Nc1nnnn1-c1ccccc1)/c1ccncc1 | 0.02% |
| O=C(/C=C/c1nc2ccccc2s1)N1CCCCCC1 | 7.06% |
| Cc1ccc(C)c(C(=O)CSc2n[nH]c(C(C)C)n2)c1 | 18.7% (active) |
| COc1ccc(S(=O)(=O)N2CCC(C(=O)NC(C)CCc3ccccc3)CC2)cc1 (stereo not drawn) | -0.01% |

| SMILES | fluorescence artifact activation |
| --- | --- |
| Cc1ccc(Cn2nc(C)c(NC(=O)C3(C)CC3(Br)Br)c2C)cc1 (stereo not drawn) | 6.32% |
| C=C(C)c1sc(-c2ccc(Cl)cc2)nc1C | 0.11% |
| CCS(=O)(=O)N1Cc2ccccc2CC1C(=O)Nc1ccc(OC)cc1OC (stereo not drawn) | 0.07% |
| CCN1C(=O)/C(=C\C=C2/C=CC=CN2CC)SC1=S | 104% (active) |
| COC(=O)c1cc(NC(=O)c2ccccc2)c(=O)oc1/C=C/Nc1ccc(Oc2ccccc2)cc1 | 18.6% (active) |
| C=CCN1C=CC(=CC=C(C#N)C#N)C=C1 | 251% (active) |
| CC(Sc1nc2ncc(Cl)cc2[nH]1)C(=O)Nc1ccc(C(N)=O)cc1 (stereo not drawn) | -0.03% |
| N#Cc1ccccc1NC(=O)CNc1ccc(Cl)c(C(F)(F)F)c1 | 1.46% |
| CC1(C)CC2(CCCN(C(=S)Nc3ccccc3)C2)CCO1 (stereo not drawn) | 0.12% |
| CC(=O)C1=C(O)CCCC1=NCc1nc2ccccc2[nH]1 | 0.23% |
| COc1ccc(CN2CCC(C(=O)N3CCN(c4ccccc4F)CC3)CC2)cc1OC | 0.36% |
| O=C(CCc1nc2sc3c(c2c(=O)[nH]1)CCCC3)Nc1ccccc1Cl | 31.9% (active) |
| CCCc1cc(=O)oc2c3c(cc(OCC(=O)N[C@@H](CSC)C(=O)O)c12)OC(C)(C)CC3 | 14.3% (active) |
| CCc1ccc(/C=C2\Oc3c(ccc(O)c3CN3CCN(C)CC3)C2=O)cc1 | -0.01% |
| COc1ccc2ccccc2c1C(O)c1nccn1C (stereo not drawn) | 10.5% |
| COCCNC(=O)CSc1nc(N)c(NC(=O)c2ccccc2F)c(=O)[nH]1 | 1.87% |
| O=C(CNC(=O)c1cccc(Cl)c1)N/N=C/c1cccnc1 | 0.03% |
| CCOc1ccc2ccccc2c1CNCCN1CCOCC1 | 9.02% |
| O=C(NCc1ccc(Cl)cc1)C1CCN(c2cnccn2)CC1 | 16% (active) |
| CCOc1ccc(CCNC(=O)c2ccc(CNS(=O)(=O)c3ccccc3)cc2)cc1OCC | 0.06% |
| O=C(COc1ccc(Cl)cc1[N+](=O)[O-])N1CCCCCC1 | 0.34% |

— PubChem BioAssay AID504382 (The Scripps Research Institute Molecular Screening Center, 2011)
